Measurements from ChEMBL document CHEMBL1132860 (Bioorg Med Chem Lett, 2000).

Legend:
[1] = molecular target: T1, Alpha-2A adrenergic receptor (Homo sapiens, UniProt P08913); assay: Binding affinity at human Alpha-2A adrenergic receptor in CHO cells by [3H]rauwolscine (1 nM) displacement.; format: cell-based
T1 sequence (P08913 whole entry): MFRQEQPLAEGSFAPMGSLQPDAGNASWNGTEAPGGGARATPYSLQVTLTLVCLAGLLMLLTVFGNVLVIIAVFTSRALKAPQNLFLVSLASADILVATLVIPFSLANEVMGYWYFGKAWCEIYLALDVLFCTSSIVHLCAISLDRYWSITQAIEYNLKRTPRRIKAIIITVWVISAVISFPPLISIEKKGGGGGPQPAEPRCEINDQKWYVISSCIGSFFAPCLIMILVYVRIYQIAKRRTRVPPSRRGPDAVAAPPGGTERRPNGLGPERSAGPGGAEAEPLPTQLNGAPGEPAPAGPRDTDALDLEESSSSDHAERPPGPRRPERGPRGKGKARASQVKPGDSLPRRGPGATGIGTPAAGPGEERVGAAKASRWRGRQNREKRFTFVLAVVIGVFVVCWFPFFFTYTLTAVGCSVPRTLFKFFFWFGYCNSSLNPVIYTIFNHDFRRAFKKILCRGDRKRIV
Procedure, shortened: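 Membranes from CHO cells stably expressing the human receptor, with 1 nM [3H]rauwolscine as radioligand. Nonspecific binding was defined with 1 μM oxymethazoline. Compounds were tested over 10^-5 to 10^-11. Inhibition curves were fitted as sigmoids by non-linear regression using polynomials, and pIC50 (−log IC50) was read from the curves.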

[2] = molecular target: T2, Alpha-2B adrenergic receptor (Homo sapiens, UniProt P18089); assay: Binding affinity at human Alpha-2B adrenergic receptor in CHO cells by [3H]rauwolscine (1 nM) displacement.; format: cell-based
T2 sequence (P18089 whole entry): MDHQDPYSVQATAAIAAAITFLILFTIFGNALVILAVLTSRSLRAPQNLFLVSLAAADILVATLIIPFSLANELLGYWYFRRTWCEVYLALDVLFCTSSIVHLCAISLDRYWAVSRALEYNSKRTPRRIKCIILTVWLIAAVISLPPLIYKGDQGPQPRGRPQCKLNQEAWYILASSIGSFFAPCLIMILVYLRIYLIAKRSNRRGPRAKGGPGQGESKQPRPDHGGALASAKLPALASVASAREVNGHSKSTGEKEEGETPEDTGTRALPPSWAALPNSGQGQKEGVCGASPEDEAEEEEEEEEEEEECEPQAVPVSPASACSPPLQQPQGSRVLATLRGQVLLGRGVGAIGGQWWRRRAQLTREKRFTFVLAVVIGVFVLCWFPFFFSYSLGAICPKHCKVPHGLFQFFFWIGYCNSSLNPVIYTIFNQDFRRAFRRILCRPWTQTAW

[3] = molecular target: T3, Alpha-1A adrenergic receptor (Homo sapiens, UniProt P35348); assay: Binding affinity at human Alpha-1A adrenergic receptor in CHO cells uby [3H]prazosin (0.25 nM) displacement.; format: cell-based
T3 sequence (P35348 whole entry): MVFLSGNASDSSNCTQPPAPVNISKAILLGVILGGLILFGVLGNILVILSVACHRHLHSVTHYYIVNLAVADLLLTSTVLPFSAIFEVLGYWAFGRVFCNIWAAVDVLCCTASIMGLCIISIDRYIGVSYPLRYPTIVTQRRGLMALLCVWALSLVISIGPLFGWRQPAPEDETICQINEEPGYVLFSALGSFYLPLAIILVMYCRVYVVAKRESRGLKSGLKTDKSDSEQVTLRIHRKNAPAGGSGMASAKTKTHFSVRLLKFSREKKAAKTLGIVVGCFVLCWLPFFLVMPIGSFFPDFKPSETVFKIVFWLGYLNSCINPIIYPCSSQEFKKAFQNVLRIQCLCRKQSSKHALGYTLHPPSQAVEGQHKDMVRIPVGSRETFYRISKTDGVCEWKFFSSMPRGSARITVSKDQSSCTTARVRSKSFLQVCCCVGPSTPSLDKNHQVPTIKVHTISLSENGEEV

[4] = molecular target: T4, Alpha-2C adrenergic receptor (Homo sapiens, UniProt P18825); assay: biochemical; format: cell-based, CHO
T4 sequence (P18825 whole entry): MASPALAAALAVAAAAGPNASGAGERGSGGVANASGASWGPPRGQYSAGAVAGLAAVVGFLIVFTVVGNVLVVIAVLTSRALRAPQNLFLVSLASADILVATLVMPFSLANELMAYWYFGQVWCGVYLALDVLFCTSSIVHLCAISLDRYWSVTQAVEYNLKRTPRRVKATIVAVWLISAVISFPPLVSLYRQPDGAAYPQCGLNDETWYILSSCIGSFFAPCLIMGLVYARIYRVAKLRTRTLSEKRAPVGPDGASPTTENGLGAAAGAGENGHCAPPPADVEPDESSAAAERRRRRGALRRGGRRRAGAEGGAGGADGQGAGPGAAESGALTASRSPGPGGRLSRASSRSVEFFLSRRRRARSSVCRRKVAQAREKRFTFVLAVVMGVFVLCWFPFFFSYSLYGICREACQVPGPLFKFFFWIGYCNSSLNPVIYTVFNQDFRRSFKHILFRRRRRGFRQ

[5] = tested on: Rattus norvegicus; assay: Inhibition of Xylazine (15 mg/kg i.v.) induced loss of righting reflex in rats following i.v. administration.; format: functional; set-up: unit not given here
[6] = tested on: Rattus norvegicus; assay: Inhibition of clonidine (0.04 mg/kg) induced anti diarrhoeal effects in rats following s.c. administration.; format: functional; set-up: unit not given here

SMILES	IC50 [1]	IC50 [2]	IC50 [3]	IC50 [4]	Activity [5]	Activity [6]
COc1cc2nc(C)c(CCN3CCc4oc5ccccc5c4C3)c(=O)n2cc1OC	3.55 nM	195 nM	5250 nM	57.5 nM	>10	>0.63
Cc1nc2c(Cl)cc(Cl)cn2c(=O)c1CCN1CCc2oc3ccccc3c2C1	0.589 nM		2570 nM		>10	>2.5
COc1cccn2c(=O)c(CCN3CCc4oc5ccccc5c4C3)c(C)nc12	0.295 nM	2.04 nM	115 nM	0.708 nM	0.63	0.63
Cc1nc2ccccn2c(=O)c1CCN1CCc2oc3ccc(Cl)cc3c2C1	3.89 nM	79.4 nM		27.5 nM	10	>2.5
Cc1cc(C)n2c(=O)c(CCN3CCc4oc5ccccc5c4C3)c(C)nc2c1	0.339 nM	2.63 nM	240 nM	0.851 nM	>10	>2.5
O=c1c(CCN2CCc3oc4ccccc4c3C2)c(Cc2ccccc2)nc2ccccn12	2.19 nM	4.17 nM	204 nM	2.69 nM	>10	>2.5
CN1CCN2c3ncccc3Cc3ccccc3C2C1 (stereo not drawn) [MIRTAZAPINE]				200 nM	2.5	>10
Cc1nc2ccccn2c(=O)c1CCN1CCc2sc3ccccc3c2C1	1.74 nM	11.5 nM	214 nM	14.1 nM	2.5	10
Cc1nc2ccccn2c(=O)c1CCN1CCc2oc3c(Cl)cccc3c2C1	0.891 nM	4.37 nM	282 nM	2.24 nM	2.5	0.63
c1ccc2c(c1)OCC(C1=NCCN1)O2 (stereo not drawn) [IDAZOXAN]					0.63	0.63
Cc1nc2c(Cl)cc(C(F)(F)F)cn2c(=O)c1CCN1CCc2oc3ccccc3c2C1	1.17 nM	1.95 nM	5890 nM			

Continued, in another order:

IC50 [1]	IC50 [2]	IC50 [3]	IC50 [4]	SMILES	Activity [5]	Activity [6]
0.24 nM	2.09 nM	479 nM	0.617 nM	Cc1nc2ccc(I)cn2c(=O)c1CCN1CCc2oc3ccccc3c2C1	10	>2.5
0.288 nM	1.48 nM	398 nM	1.07 nM	Cc1nc2cccc(C)n2c(=O)c1CCN1CCc2oc3ccccc3c2C1	0.63	2.5
10.2 nM	10.7 nM	813 nM	6.61 nM	Cc1nc2ccccn2c(=O)c1CCCN1CCc2oc3ccccc3c2C1	>10	>2.5
0.603 nM	2.14 nM	692 nM	1.32 nM	Cc1nc2c(C)cccn2c(=O)c1CCN1CCc2oc3ccccc3c2C1	10	2.5
0.347 nM	1.55 nM	288 nM	1.29 nM	Cc1ccc2nc(C)c(CCN3CCc4oc5ccccc5c4C3)c(=O)n2c1	0.16	0.63
0.214 nM	0.955 nM	724 nM	0.724 nM	Cc1nc2ccc(Cl)cn2c(=O)c1CCN1CCc2oc3ccccc3c2C1	0.04	0.63
0.692 nM	1.74 nM	245 nM	1.62 nM	Cc1nc2c(O)cccn2c(=O)c1CCN1CCc2oc3ccccc3c2C1	5	2.5
0.447 nM	2.57 nM	112 nM	1.2 nM	Cc1ccn2c(=O)c(CCN3CCc4oc5ccccc5c4C3)c(C)nc2c1	0.63	2.5
0.355 nM	1.35 nM	891 nM	0.692 nM	Cc1nc2ccc(Br)cn2c(=O)c1CCN1CCc2oc3ccccc3c2C1	0.16	2.5
0.55 nM	2.57 nM	347 nM	1.7 nM	Cc1nc2ccccn2c(=O)c1CCN1CCc2oc3ccccc3c2C1 [LUSAPERIDONE]	0.04	0.31
